Screening results from PubChem BioAssay.
Compounds with a hit are over-represented: about 1.7% of the library has one in this group of screens.
UCH37 DUB inh – inhibitors of human UCH37 deubiquitinase, primary screen, biochemical, Ub-AMC cleavage, fluorescence; actives 0.33% (n = 330,000); Ubiquitin carboxyl-terminal hydrolase isozyme L5 (Homo sapiens), Q9Y5K5; purified proteasome/UCH37; inhibition, % (test concentration not listed);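 active = mean inhibition over replicate wells above about 20%, limit read from the data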;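 note: 0% = compound-free wells with enzyme and 100% = wells lacking proteasome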
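Material: Human UCH37 enzyme supplied as purified proteasome complex | Schedule: 30 min preincubation with enzyme, 25 min cleavage at room temperature | Detection: AMC fluorescence 355/460 nm | Measure: % inhibition of Ub-AMC cleavage fluorescence | Controls: Wells without proteasome as full block, compound-free enzyme plus substrate as uninhibited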
Rpn11 block – Rpn11 (PSMD14) deubiquitinase inhibitors, primary screen, biochemical, fluorescence polarization, uHTS; 26S proteasome non-ATPase regulatory subunit 14 (Homo sapiens), O00487; human 26S proteasome, Ub4-pepOG fluorescence polarization; 20S core pre-blocked with epoxomicin; inhibition, % at 20 µM; actives 0.59% (n = 360,000); AID 588493, 2011;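 active = inhibition at 20 µM, scaled to each plate's controls, above about 33%, limit read from the data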
PLCb3 inh – human PLC-beta3 inhibitors, primary screen, biochemical, fluorescence; 1-phosphatidylinositol 4,5-bisphosphate phosphodiesterase beta-3 (Homo sapiens), Q01970; Purified PLC-beta3, fluorogenic substrate; inhibition, % at 12.2 µM; actives 0.18% (n = 370,000); AID 720704, 2013; in the data active = inhibition above about 11%;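 note: 0% = median of compound wells on plate and 100% = full blocker control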
PLCg1 inh – PLC-gamma1 enzyme inhibitors, primary screen, biochemical, fluorescence, purified enzyme; 1-phosphatidylinositol 4,5-bisphosphate phosphodiesterase gamma-1 (Homo sapiens), P19174; fluorogenic substrate; inhibition, % at 12.2 µM; actives 0.84% (n = 370,000); in the data active = inhibition above about 9.5%
Rpn11 inh conf – Rpn11 (PSMD14) deubiquitinase inhibitors, confirmation, biochemical, fluorescence polarization, single concentration. actives 29% (n = 1,900). purified human 26S proteasome, Ub4-pepOG fluorescence polarization; proteasome pretreated with epoxomicin. inhibition, % at 20 µM. AID 602318, 2012. shares compounds with Rpn11 block
MMP-2 inh – MMP-2 enzyme inhibition, confirmation, counter-screen for RPN11 inhibitor project, biochemical, fluorescence, single concentration; recombinant MMP-2, FRET peptide cleavage fluorescence; shares compounds with Rpn11 block; inhibition, % at 20 µM; actives 4% (n = 1,900);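 note: human MMP-2 activated beforehand with APMA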
Target sequence (P08253 whole entry, looked up): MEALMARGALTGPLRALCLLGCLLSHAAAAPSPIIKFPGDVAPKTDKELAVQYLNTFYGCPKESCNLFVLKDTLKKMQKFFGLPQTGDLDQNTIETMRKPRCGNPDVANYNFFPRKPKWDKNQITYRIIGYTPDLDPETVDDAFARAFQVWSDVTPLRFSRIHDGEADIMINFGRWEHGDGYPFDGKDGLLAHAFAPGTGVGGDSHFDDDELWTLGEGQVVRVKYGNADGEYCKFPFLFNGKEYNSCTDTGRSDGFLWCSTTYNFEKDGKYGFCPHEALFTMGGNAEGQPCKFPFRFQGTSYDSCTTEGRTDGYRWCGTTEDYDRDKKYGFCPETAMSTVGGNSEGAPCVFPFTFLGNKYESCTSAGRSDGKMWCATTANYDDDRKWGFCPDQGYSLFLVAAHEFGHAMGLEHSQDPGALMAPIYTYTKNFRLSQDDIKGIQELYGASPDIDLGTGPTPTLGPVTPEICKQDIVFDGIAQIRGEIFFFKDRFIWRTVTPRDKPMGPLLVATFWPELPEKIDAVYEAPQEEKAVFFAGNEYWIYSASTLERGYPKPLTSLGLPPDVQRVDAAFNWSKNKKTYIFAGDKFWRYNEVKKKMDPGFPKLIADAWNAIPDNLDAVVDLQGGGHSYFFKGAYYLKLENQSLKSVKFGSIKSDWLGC
Thrombin FP – bovine thrombin protease inhibition, confirmation, counter-screen for Rpn11 inhibitor project, biochemical, fluorescence polarization, single concentration. shares compounds with Rpn11 block. bovine thrombin cleavage of Ub4-pepOG. inhibition, % at 20 µM. actives 13% (n = 1,900);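 active = mean inhibition at least 40% at 20 µM, or signal 3 deviations below plate average, so some actives read negative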;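 note: plate controls were thrombin with DMSO for no effect and buffer wells lacking thrombin for full effect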
Active calls of the source: *; nt = no result given; + = active, no number. Cut-off read from the data, not from the text of the source, unless noted: active = inhibition above about 40%; inactive = the rest.

SMILES	UCH37 DUB inh	Rpn11 block	PLCb3 inh	PLCg1 inh	Rpn11 inh conf	MMP-2 inh	Thrombin FP
O=C(Nc1ccccc1-c1nnc(SCc2ccc(Cl)cc2)o1)c1ccccc1	-6	66*	-3	-3	-10	13	-6
N#Cc1ccsc1NC(=O)COc1ccc(-c2nnco2)cc1	-1	13	-13	-12	nt	nt	nt
Cc1cc(N2CCCC2)c(F)cc1/C=C\[N+](=O)[O-]	2	64*	-4	-2	60*	-53	22
O=C(Cc1ccc(Br)cc1)NN=Cc1cccnc1	5	nt	nt	nt	nt	nt	nt
S=c1[nH]nc(-c2ccco2)n1N=Cc1cccs1	7	nt	nt	nt	nt	nt	nt
Cc1nnc(C)c2c(C)n(C(c3ccccc3)c3ccccc3)c(C)c12	-46	43*	-172	-105	-19	-36	-9
CCOC(=O)c1c(-c2ccc(F)cc2)csc1N=CN(C)C	6	nt	nt	nt	nt	nt	nt
Cc1ccc(C(=O)/C=C/c2ccc(-c3ccc(C)cc3)o2)cc1	1	43*	-27	-23	18	1	-13
CN(CCC#N)C(=O)COC(=O)c1c2c(nc3ccccc13)/C(=C/c1ccco1)CC2	-11	71*	-76	-57	45*	30	25
C/C(C=NNC(=O)c1cc(C2CC2)[nH]n1)=C\c1ccccc1	6	nt	nt	nt	nt	nt	nt
Cc1cc(C)n(C(=O)CNC(=O)/C=C/c2ccccc2)n1	0	72*	-3	0	-17	-18	-20
CN(C)c1ccc(/C=C/c2nc3ccccc3s2)cc1	-19	49*	-168	-138	32	-5	24
Cn1c(C(=O)NCCCN2CCCCCC2)cc2c(=O)n(C)c3ccccc3c21	-2	68*	-10	-8	-8	-39	-7
Cc1nc(SCc2nc3ccc(C(F)(F)F)cc3[nH]2)c2oc3ccccc3c2n1	3	16	-15	-7	nt	nt	nt
CCCCc1cc(=O)oc2cc(C)cc(OCC(=O)Nc3cccnc3)c12	-6	70*	-19	-12	18	-10	-9
C=CCn1cnc2c(c1=O)c1nc3ccccc3nc1n2/N=C/c1cccc(OC)c1OC	nt	192*	2	2	5	-25	-2
O=C(Nc1nnc([C@@H]2C[C@H](O)[C@@H](CO)O2)s1)NC(c1ccccc1)c1ccccc1	nt	-8	-2	2	nt	nt	nt
O=C(NN=Cc1cc2c(cc1Br)OCO2)c1c[nH]c2ccccc12	3	nt	nt	nt	nt	nt	nt
O=C(NN=Cc1cccc2ccccc12)c1cccs1	1	nt	nt	nt	nt	nt	nt
CCOC(=O)NN=Cc1c(C)c(C(=O)c2ccc(F)cc2)n2ccccc12	1	nt	nt	nt	nt	nt	nt
S=c1[nH]nc(C2CCCCC2)n1N=Cc1ccc(Cl)cc1	4	nt	nt	nt	nt	nt	nt
O=C1c2ccccc2-c2onc3c(N4CCN(CCO)CC4)cc(N4CCN(C(=O)c5ccco5)CC4)c1c23	nt	49*	-9	-5	+	-92	+
CCCCCCCCS(=O)C1CCS(=O)(=O)C1 (stereo not drawn)	nt	0	-1	-3	nt	nt	nt
CON=CC(=NNc1ccc(OC)cc1)C(=O)c1ccccc1	1	nt	nt	nt	nt	nt	nt
CN1C=CC(=CC=C2C=CC(=O)C=C2)C=C1	-13	82*	-470	-359	43*	-13	31
SMILES	UCH37 DUB inh	Rpn11 block	PLCb3 inh	PLCg1 inh	Rpn11 inh conf	MMP-2 inh	Thrombin FP
COc1cc2oc3ccccc3c2cc1N(CC(=O)N(C)C)S(=O)(=O)c1ccccc1	4	116*	3	6	-1	20	-14
CC(=O)Nc1ccc(NC(=O)CC(C)=NNC(=O)c2cccc3ccccc23)cc1	1	nt	nt	nt	nt	nt	nt
COc1cc(/C=C2\CC/C(=C\c3cc(OC)c(O)c(OC)c3)C2=O)cc(OC)c1O	10	112*	-34	-32	89*	5	81*
Oc1ccc[n+](CCCCC[n+]2cccc(O)c2)c1	2	-6	-8	0	nt	nt	nt
Cc1cc(C)c(C(=O)/C=C/c2cccs2)c(=O)[nH]1	10	45*	-6	4	1	-7	8
COCCn1c(CN2CCN(c3ccc(OC)cc3)CC2)nc2c1c(=O)n(C)c(=O)n2C	2	-1	2	-1	nt	nt	nt
CCN(CC)S(=O)(=O)c1ccc(N2CCOCC2)c(NS(=O)(=O)c2ccc(C(C)C)cc2)c1	3	-2	3	3	nt	nt	nt
O=C(N=Nc1c(O)[nH]c2ccc([N+](=O)[O-])cc12)c1cc(-c2ccccc2Cl)nc2ccccc12	6	37*	2	0	-22	-10	-32
O=C(CSCc1ccc(Cl)cc1)NN=Cc1ccco1	2	nt	nt	nt	nt	nt	nt
S=c1[nH]nc(-c2cc(-c3ccccc3)n[nH]2)n1/N=C/c1ccc(Cl)c(Cl)c1	nt	58*	-1	-2	55*	15	-15
NC(=O)COc1ccc(/C=N\NC(=O)c2ccc(-c3ccccc3)cc2)cc1	nt	125*	-7	-3	3	-10	-2
O=C(NN=Cc1cccc2ccccc12)c1ccc(CN2CCOCC2)cc1	4	nt	nt	nt	nt	nt	nt
COc1ccc(OC)c(Nc2nc3nonc3nc2N2CCCC(C)C2)c1 (stereo not drawn)	2	62*	-12	-9	21	-19	-1
c1coc(-c2nnc(-c3cccs3)o2)c1	-122	0	-56	-48	nt	nt	nt
COC(=O)c1ccccc1NC(=O)CCS(=O)(=O)c1ccc(Br)cc1	2	43*	-5	-2	114*	25	-51
COc1ccc2c(c1)C1=NN(/C(C)=C\C(C)=O)C(c3ccccc3)C1CC2 (stereo not drawn)	-10	26	-50	-26	nt	nt	nt
COC(=O)C1=C(C)NC(=O)/C1=C\c1cc(C)n(-c2c(C)cccc2C)c1C	4	58*	-42	-26	10	-11	-2
O=C(CSc1nnc(-c2ccc(Cl)cc2)n1-c1ccccc1)NN=Cc1ccccc1C(=O)O	1	nt	nt	nt	nt	nt	nt
CCOc1ccc(C=NNC(=O)c2ccc(Cn3cc([N+](=O)[O-])cn3)o2)cc1	5	nt	nt	nt	nt	nt	nt
